Compound activity (PubChem)
Tb MetRS inh – Trypanosoma brucei MetRS inhibition | purified T. brucei MetRS, ATP depletion, Kinase-Glo luminescence | inhibition, % at 11.9 µM | actives 0.4% (n = 360,000) | AID 624268;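 active means inhibition above a per-plate cutoff of the control wells' mean inhibition plus 3 SD, cut at about 5.5% in these data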;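 further: 0% = DMSO wells median and 100% = median of wells with control inhibitor compound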
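Dosing: 11.9 µM compound single dose, 0.9% DMSO; Assay system: purified T. brucei MetRS enzyme; Measured by: Kinase-Glo luciferase luminescence reporting remaining unconsumed ATP; Schedule: 15 min plus 2 h at 25 °C.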
APOBEC3G inh – blocks human APOBEC3G single-stranded DNA deamination | inhibition, % at 20 µM | Q9HC16 | actives 0.28% (n = 330,000) | recombinant A3G, ssDNA deamination FAM/TAMRA fluorescence | AID 493012;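 active means inhibition of at least 40% at 20 µM, with no more than 30% in the related APOBEC3A deaminase screen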;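 further: plate controls were DMSO wells with A3G for no effect and wells lacking A3G enzyme for full effect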
pCIP destab – compounds decreasing mouse p/CIP protein stability; Q05BA5; F442A p/CIP-EGFP cells, EGFP fluorescence, 16 h; decrease of EGFP signal, % at 10 µM; actives 0.01% (n = 290,000); AID 1984;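 active means EGFP signal decrease of at least 30% at 10 µM or well 3 SD below plate mean, unless failing retest; inactive means the rest, including hits failing retest or dose response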
PHOSPHO1 inh – PHOSPHO1 (human) inhibition. Q8TCT1. recombinant PHOSPHO1, absorbance phosphatase assay. inhibition, % at 13.3 µM. actives 1.1% (n = 290,000). AID 1565; in the data active means inhibition above about 60%
A3A deaminase – inhibitors of human APOBEC3A DNA deaminase; AID 493011; actives 0.41% (n = 330,000); recombinant A3A, FAM/TAMRA ssDNA deamination fluorescence; inhibition, % at 20 µM;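 active means at least 40% inhibition at 20 µM here, with at most 30% in a related deaminase screen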;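 further: plate controls were A3A with DMSO for no effect and wells lacking A3A enzyme for full effect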
Target sequence (P31941 whole entry, looked up): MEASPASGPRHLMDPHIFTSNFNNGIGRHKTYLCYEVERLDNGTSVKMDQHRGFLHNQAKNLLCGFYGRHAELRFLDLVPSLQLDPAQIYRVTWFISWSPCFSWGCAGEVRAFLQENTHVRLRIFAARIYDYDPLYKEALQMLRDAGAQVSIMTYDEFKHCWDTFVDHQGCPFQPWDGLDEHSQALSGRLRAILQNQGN
TbMetRS confirm – Trypanosoma brucei MetRS inhibition confirmed. shares compounds with Tb MetRS inh. T. brucei MetRS enzyme, luminescence (ATP depletion). inhibition, % at 11.9 µM. actives 93% (n = 1,400). AID 624412; in the data active means inhibition above about 7%
Jurkat cytotox – counter-screen for T. brucei MetRS inhibitors: Jurkat cell cytotoxicity; shares compounds with Tb MetRS inh; Jurkat cells viability, ATP luminescence; inhibition, % at 8.3 µM; actives 12% (n = 1,400); AID 624413; in the data active means inhibition above about 15%;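 further: 0% = vehicle and 100% = reference inhibitor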
Tb MetRS inh FP – orthogonal test for Trypanosoma brucei MetRS inhibitors; shares compounds with Tb MetRS inh; purified T. brucei MetRS, fluorescence polarization; inhibition, % at 11.9 µM; actives 44% (n = 1,400); AID 651607; in the data active means inhibition above about 17%;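 further: 0% = vehicle wells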
* = called active by the depositor; / = no result given. The list is not random: actives were taken first. Their share in the collection is about 1.8%.

SMILES	Tb MetRS inh	APOBEC3G inh	pCIP destab	PHOSPHO1 inh	A3A deaminase	TbMetRS confirm	Jurkat cytotox	Tb MetRS inh FP
C=CCNC(=S)NNC(=O)Cn1c(-c2ccccc2)cc(=O)n2ncnc12	10*	0	3	-41	-2	17*	11	12
O=C(NCc1ccccn1)c1cccn1-c1ncc(C(F)(F)F)cc1Cl	-1	-2	3	41	4	/	/	/
OC(COc1ccc2cc(Br)ccc2c1)Cn1ccnc1 (stereo not given)	6.2*	-9	-6	40	-4	13*	9	24*
C=CCc1c(C)c(C#N)c2nc3ccccc3n2c1N1CCCCC1	0	2	-1	-12	0	/	/	/
Cc1ccc(S(=O)(=O)NCC2(c3ccccc3)CCOCC2)cc1	0	-6	-8	-20	1	/	/	/
C(=N\Nc1nc2ccccc2[nH]1)/c1c[nH]c2ccccc12	12*	-2	11	-19	-3	26*	13	47*
CN(CC(=O)Nc1ccc(OC(F)(F)F)cc1)C(=O)c1ccccc1SCC(=O)N1CCCC1	0	/	/	/	/	/	/	/
